Test results as given in ChEMBL document CHEMBL4725285, “Amides as bioisosteres of triazole-based geranylgeranyl diphosphate synthase inhibitors” (Bioorg Med Chem, 2020).
Activity calls are given as the source filed them. The calls are words filed in the database; no cut-off is given here.

Columns and labels:
[1] = target: T1, Geranylgeranyl pyrophosphate synthase (Homo sapiens) (UniProt O95749); assay: Inhibition of GGDPS in human RPMI-8226 cells assessed as lowest effective concentration required to show unmodified Rap1a band after 48 hrs by immunoblot analysis; format: cell-based
T1 sequence (whole entry): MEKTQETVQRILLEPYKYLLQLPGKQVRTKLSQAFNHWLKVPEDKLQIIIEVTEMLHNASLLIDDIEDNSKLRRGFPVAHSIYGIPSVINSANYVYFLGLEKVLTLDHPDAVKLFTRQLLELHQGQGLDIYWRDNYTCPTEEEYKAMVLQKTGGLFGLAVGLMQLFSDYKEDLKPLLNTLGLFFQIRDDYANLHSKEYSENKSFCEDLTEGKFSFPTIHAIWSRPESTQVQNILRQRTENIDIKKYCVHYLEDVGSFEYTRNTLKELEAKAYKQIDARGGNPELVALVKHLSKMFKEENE
Outline: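 RPMI-8226 myeloma cells exposed to drugs for 48 hrs, with lovastatin as positive control. Lysate protein quantified by BCA. Equal amounts run on SDS-PAGE, blotted to PVDF, and probed for H-Ras, Rap1a (antibody recognises only unmodified protein) and β-tubulin as loading control. Detection by HRP secondary antibodies and ECL.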

[2] = target: T1, Geranylgeranyl pyrophosphate synthase (Homo sapiens); assay: Inhibition of GGDPS in human RPMI-8226 cells assessed as lowest effective concentration required for increase in intracellular lambda chain level after 48 hrs by ELISA; format: cell-based
[3] = organism: Rattus norvegicus; assay: Inhibition of recombinant rat FTase expressed in Escherichia coli using dansyl-GCVLS peptide and farnesyl pyrophosphate as substrate at 100 uM after 1 hr by fluorescence microplate reader analysis relative to control
Outline: (§1)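 Recombinant FTase and GGTase I assayed with dansyl-GCVLS and dansyl-GCVLL peptides by a modified Temple et al. method. Fluorescence change followed over time on a microplate reader. Duplicates at multiple concentrations, up to 100 μM, in three independent experiments. IC50 taken from concentration-response curves.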

[4] = target: T2, Geranylgeranyl pyrophosphate synthase (Homo sapiens, UniProt O95749); assay: Inhibition of recombinant GGDPS (unknown origin) using [14C] IPP and FPP as substrate preincubated for 10 mins followed by substrate addition and measured after 30 min by liquid scintillation counting method
T2 sequence (O95749 whole entry): T1 sequence (whole entry)
Outline: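 Recombinant GGDPS used, run by a previously described method. Each compound tested in duplicate at multiple concentrations across three independent experiments. IC50 derived from concentration-response curves.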

[5] = organism: Rattus norvegicus; assay: Inhibition of recombinant rat GGtase-1 expressed in Escherichia coli using dansyl-GCVLS and geranylgeranyl pyrophosphate as substrate at 100 uM after 2 hrs by fluorescence microplate reader analysis relative to control; outline: as §1
[6] = organism: Homo sapiens; assay: Selectivity ratio of IC50 for FDPS (unknown origin) to IC50 for GGDPS (unknown origin)
[7] = target: T3, Farnesyl pyrophosphate synthase (Homo sapiens, UniProt P14324); assay: Inhibition of recombinant FDPS (unknown origin) using [14C] IPP and GPP as substrate preincubated for 10 mins followed by substrate addition and measured after 30 min by liquid scintillation counting method
T3 sequence (P14324 whole entry): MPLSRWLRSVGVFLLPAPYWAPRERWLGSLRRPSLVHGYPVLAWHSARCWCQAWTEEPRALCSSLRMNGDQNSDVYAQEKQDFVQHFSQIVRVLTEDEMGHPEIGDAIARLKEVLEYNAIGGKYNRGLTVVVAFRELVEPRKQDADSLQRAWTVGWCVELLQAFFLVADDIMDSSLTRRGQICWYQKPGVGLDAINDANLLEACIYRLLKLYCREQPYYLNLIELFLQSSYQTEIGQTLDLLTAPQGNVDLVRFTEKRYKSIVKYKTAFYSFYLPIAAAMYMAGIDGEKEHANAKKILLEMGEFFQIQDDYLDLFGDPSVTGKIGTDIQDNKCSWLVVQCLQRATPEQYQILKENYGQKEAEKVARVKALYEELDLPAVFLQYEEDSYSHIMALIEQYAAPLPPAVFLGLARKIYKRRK

[8] = organism: Rattus norvegicus; assay: Inhibition of recombinant rat GGtase-1 expressed in Escherichia coli using dansyl-GCVLS and geranylgeranyl pyrophosphate as substrate after 2 hrs by fluorescence microplate reader analysis; outline: as §1

Compound | LED [1] [µM] | LED [2] [µM] | inhibition [3] | IC50 [4] [µM] | inhibition [5] | Ratio IC50 [6] | IC50 [7] [µM] | inhibition [8]
CC(C)=CCC/C(C)=C/C(=O)NCCC(P(=O)(O)O)P(=O)(O)O (mixture of isomers) | 10 | 10 | – | – | – | – | – | –
CC(C)=CCC/C(C)=C\C(=O)NCCC(P(=O)(O)O)P(=O)(O)O | 50 | 50 | < 30% | – | – | – | – | –
CC(C)=CCC[C@H](C)CC(=O)NCCC(P(=O)(O)O)P(=O)(O)O | 50 | 50 | inactive | 5.4 | inactive | 5.1 | 27.8 | –
CC(C)=CCC/C(C)=C\CCn1cc(CC(P(=O)(O)O)P(=O)(O)O)nn1 | 0.03 | 0.03 | – | – | – | 445 | 33.3 | –
CC(C)=CCC/C(C)=C/C(=O)NCCC(P(=O)(O)O)P(=O)(O)O | 5 | 5 | – | – | – | – | – | inactive
CC(C)=CCCC(=O)NCCC(P(=O)(O)O)P(=O)(O)O | 50 | 50 | – | 14.4 | – | 3.1 | 44.4 | –
CC(C)=CCC/C(C)=C\CC(=O)NCCC(P(=O)(O)O)P(=O)(O)O | 5 | 5 | inactive | 3.7 | inactive | 2.1 | 7.8 | –
CC(C)=CCC/C(C)=C/CCC(=O)NCCC(P(=O)(O)O)P(=O)(O)O | 1 | 1 | inactive | 0.8 | inactive | 17.9 | 14.3 | –
CC(C)=CCC[C@@H](C)CC(=O)NCCC(P(=O)(O)O)P(=O)(O)O | 5 | 5 | inactive | 3.4 | inactive | 14.3 | 48.5 | –
CC(C)=CCC/C(C)=C\CCC(=O)NCCC(P(=O)(O)O)P(=O)(O)O | 0.5 | 0.5 | inactive | 1.1 | inactive | 28.8 | 31.7 | –
